One block for each molecule: values may come before it.
How the values were obtained:
[1] = target: actin (F-actin) in invasive pseudopods of MDA-MB-231 cells (human (endogenous in MDA-MB-231)) (UniProt P60709); assay: FRET or BRET
[2] = test system: mCherry-MT1-MMP in MDA-MB-231 cells; assay: FRAP of mCherry-MT1-MMP at plasma membrane of cells in CIA; format: cell-based; conditions: invasive pseudopods in Matrigel (CIA); LatA at 2 µM
Procedure, shortened: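 mCherry-MT1-MMP expressed in MDA-MB-231 cells by nucleofection; cells kept at 37°C, 5% CO2. Photobleaching was done on the plasma membrane of invasive pseudopods in Matrigel and compared with other cell-surface regions, such as the membrane next to the nucleus. Fluorescence recovery gave MT1-MMP mobility.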

[3] = test system: GFP-actin in MDA-MB-231 cells; assay: FRAP of GFP-actin in invasive pseudopods; format: cell-based; conditions: 2 µM LatA, invasive pseudopod, FRAP 90 s
[4] = test system: BM collagen IV / MDA-MB-231 cells; assay: Native peritoneal basement membrane; format: cell-based, mouse (C57BL/6) BM; conditions: 3 d culture; GM6001 at 5 µM
Procedure, shortened: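 Native basement membrane was made by stripping mesothelial cells from C57BL/6 mouse mesentery (1 N ammonium hydroxide) and mounting it on 6.5-mm Transwells. 5 × 10^4 MDA-MB-231 cells were seeded on top in DME/10% FBS, with medium below, and cultured 3 d. Samples were fixed in 4% formaldehyde, then stained on both sides for collagen IV (antibody 1:200), phalloidin and DAPI, and imaged by confocal. Read-out was total remaining collagen IV fluorescence; ≥3 independent experiments in duplicate.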

MDA-MB-231 cells = conditions: CIA; ref Yu and Machesky, 2012; cited from earlier work

donor fluorescence lifetime with acceptor (FLIM-FRET) [1]: 2.25 ns | shift in the donor fluorescence lifetime (FLIM-FRET) [1]: 150 ps
Molecule: MT1-MMP-GFP (from UniProt P50281 112-582) (natural protein)

Molecule: C/C1=C/C(=O)O[C@@H]2C[C@@H](CC[C@H](C)/C=C\C=C\CC1)O[C@@](O)([C@@H]1CSC(=O)N1)C2 [Latrunculin A]
mobility of MT1-MMP in pseudopods [2]: mCherry-MT1-MMP became more mobile | GFP-actin exchange [3]: GFP-actin exchanged much faster

Molecule: CNC(=O)[C@H](Cc1c[nH]c2ccccc12)NC(=O)[C@@H](CC(=O)NO)CC(C)C [GM6001]
degradation and remodeling of BM collagen IV [4]: significantly blocked | reduction of migration speed (MDA-MB-231 cells): 30–50%
